The test system of data set [1] is Hepatitis B virus. The data set can be described thus: Antiviral activity against HBV infected in human HepG2.2.15 cells assessed as […] at 100 uM incubated for 4 days prior to compound washout followed by compound addition and measured after 4 days by fluorogenic probe based RT-qPCR analysis relative to control. The class given is functional. As to conditions: for inhibition at 100 µM: HepG2.2.15, 192 h, time 8 day; for inhibition: time 8.0 day. On the technique in general: In qPCR the cycle at which signal appears reflects the starting amount.

Data set [2] relates to HepG2 2.2.15. The experiment in a line: Cytotoxicity against human HepG2.2.15 cells assessed as reduction in cell viability at 100 uM incubated for 4 days prior to compound washout followed by compound addition and measured after 4 days by CCK8 assay relative to control. The class given is cell-based. As to conditions: hepg2 2.2.15, 192 h, time 8 day. The essentials: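 Three wells of 4000 HepG2.2.15 cells per well received a single 100 µM concentration for 8 days, with medium replaced on day 4. CCK-8 (10%) was added 0.5 h before the end, and OD was read at 450 and 630 nm. Percent cell death was calculated against untreated cells.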
(In general: Tetrazolium assays rely on reduction of a dye to a coloured formazan, in cell work by metabolically active cells.)

A short description of data set [3]: Cytotoxicity against human HepG2.2.15 cells assessed as reduction in cell viability incubated for 4 days prior to compound washout followed by compound addition and measured after 4 days by CCK8 assay. The class given is cell-based, HepG2 2.2.15. As to conditions: time 8 day. The essentials: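 Cytotoxicity in HepG2.2.15 cells was measured with five doses (100, 20, 4, 0.8, 0.16 µM) over 8 days, with medium changed on day 4. CCK-8 (10%) was added 0.5 h before the end, OD was read at 450/630 nm, and CC50 is the concentration killing 50% of cells against untreated controls.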

Data set [4] concerns Hepatitis B virus. The data set can be described thus: Antiviral activity against HBV infected in human HepG2.2.15 cells assessed as […] incubated for 4 days prior to compound washout followed by compound addition and measured after 4 days by fluorogenic probe based RT-qPCR analysis. It is filed as functional, organism-based.
A short description of data set [5]: Selectivity index, ratio of CC50 for human HepG2.2.15 cells to IC50 for antiviral activity against HBV infected in human HepG2.2.15 cells assessed as reduction in intracellular viral DNA level. It is filed as toxicity, cell-based. As to conditions: read-out: Ratio CC50/IC50.
The test system of data set [6] is Hepatitis B virus. The experiment in a line: Antiviral activity against HBV infected in human HepG2.2.15 cells assessed as reduction in HBsAg secretion incubated for 4 days prior to compound washout followed by compound addition and measured after 4 days by ELISA. The class given is functional, organism-based. The essentials: (§1)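 Five doses (100, 20, 4, 0.8, 0.16 µM) were added in triplicate to HepG2.2.15 cultures for 8 days, with fresh medium on day 4 and untreated controls. Day-8 supernatants were assayed for HBsAg and HBeAg by ELISA kit with absorbance read-out. IC50 is the concentration giving 50% inhibition of antigen secretion.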
A general note: ELISA stands for enzyme-linked immunosorbent assay.

The test system of data set [7] is Hepatitis B virus. The data set can be described thus: Antiviral activity against HBV infected in human HepG2.2.15 cells assessed as reduction in HBeAg secretion incubated for 4 days prior to compound washout followed by compound addition and measured after 4 days by ELISA. It is filed as functional, organism-based. The essentials: as §1
A short description of data set [8]: Selectivity index, ratio of CC50 for human HepG2.2.15 cells to IC50 for antiviral activity against HBV infected in human HepG2.2.15 cells assessed as reduction in HBsAg secretion. It is filed as toxicity, cell-based. As to conditions: read-out: Ratio CC50/IC50.
The nature of data set [9]: Selectivity index, ratio of CC50 for human HepG2.2.15 cells to IC50 for antiviral activity against HBV infected in human HepG2.2.15 cells assessed as reduction in HBeAg secretion. As to conditions: read-out: Ratio CC50/IC50. The class given is toxicity, cell-based.
Data set [10] relates to Hepatitis B virus. The data set can be described thus: Antiviral activity against HBV infected in human HepG2.2.15 cells assessed as reduction in intracellular viral DNA level at 50 uM incubated for 4 days prior to compound washout followed by compound addition and measured after 4 days by fluorogenic probe based RT-qPCR analysis relative to control. It is filed as functional. As to conditions: for inhibition at 50 µM: HepG2.2.15, 192 h, time 8 day; for inhibition: time 8.0 day.

The test system of data set [11] is HepG2 2.2.15. The experiment in a line: Cytotoxicity against human HepG2.2.15 cells assessed as reduction in cell viability at 50 uM incubated for 4 days prior to compound washout followed by compound addition and measured after 4 days by CCK8 assay relative to control. As to conditions: hepg2 2.2.15, 192 h, time 8 day. The class given is cell-based.
The test system of data set [12] is Hepatitis B virus. The data set can be described thus: Antiviral activity against HBV infected in human HepG2.2.15 cells assessed as reduction in intracellular viral DNA level at 20 uM incubated for 4 days prior to compound washout followed by compound addition and measured after 4 days by fluorogenic probe based RT-qPCR analysis relative to control. The class given is functional. As to conditions: for inhibition: time 8.0 day.

Data set [13] concerns HepG2 2.2.15. The experiment in a line: Cytotoxicity against human HepG2.2.15 cells assessed as reduction in cell viability at 20 uM incubated for 4 days prior to compound washout followed by compound addition and measured after 4 days by CCK8 assay relative to control. As to conditions: hepg2 2.2.15, 192 h, time 8 day. The class given is cell-based.
The nature of data set [14]: Cytotoxicity against human HepG2.2.15 cells assessed as reduction in cell viability incubated for 4 days prior to compound washout followed by compound addition and measured after 4 days by […]. It is filed as cell-based, HepG2 2.2.15. As to conditions: time 8 day.
In data set [15] the test system is Hepatitis B virus. The data set can be described thus: Binding affinity to recombinant HBV capsid protein assessed as response value at 100 uM by surface plasmon resonance analysis (reference value: 14.56). The essentials: (§2)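 Recombinant HBV capsid protein purified and amine-coupled to a CM5 sensor chip. Six doses of test compound run with running buffer containing 5% DMSO, plus eight solvent-calibration solutions and 50% DMSO solution. Samples centrifuged 15 min before loading. PBS and NaAc-HAc buffers used. Binding read as SPR response.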

Data set [16] relates to Hepatitis B virus. The data set can be described thus: Binding affinity to recombinant HBV capsid protein assessed as response value at 50 uM by surface plasmon resonance analysis (reference value: 14.56). The essentials:
as §2

Data set [17] deals with Hepatitis B virus. The experiment in a line: Binding affinity to recombinant HBV capsid protein assessed as response value at 25 uM by surface plasmon resonance analysis (reference value: 14.56). The essentials: as §2
The subject of data set [18] is Hepatitis B virus. The data set can be described thus: Binding affinity to recombinant HBV capsid protein assessed as response value at 12.5 uM by surface plasmon resonance analysis (reference value: 14.56). The essentials:
as §2

For data set [19], the system named is Hepatitis B virus. The data set can be described thus: Binding affinity to recombinant HBV capsid protein assessed as response value at 6.25 uM by surface plasmon resonance analysis (reference value: 14.56). The essentials: as §2
Data set [20] is described as follows: (§3) Binding affinity to recombinant HBV capsid protein by surface plasmon resonance analysis. On the set-up: species or system Hepatitis B virus. The essentials:
as §2

Data set [21] concerns Hepatitis B virus. The data set is described as §3. The essentials:
as §2

Data set [22] relates to Hepatitis B virus. The experiment in a line: Antiviral activity against HBV infected in human HepG2.2.15 cells assessed as reduction in intracellular viral DNA level incubated for 8 days by fluorogenic probe based RT-qPCR analysis. As to conditions: HepG2.2.15, 192 h.

The source made the active and inactive calls. No cut-off for these calls is given here. Some results are limits rather than exact numbers.

Broadly, the inhibition is the drop in the measured response relative to a control, in per cent. The term CC50 denotes the concentration giving 50% cytotoxicity. As a reminder, the IC50 is the concentration needed to halve the response being measured. Take `Nc1ccn([C@@H]2CS[C@H](CO)O2)c(=O)n1` [LAMIVUDINE]: in data set [1], the inhibition at 100 µM worked out at 87.9%. Also, the Activity in data set [2] was 12.7%. The CC50 at 192 h in [3] was over 100 µM. Also, the concentration for half-maximal inhibition (IC50) in data set [4] is 0.6 µM; in data set [6] it was over 100 µM; in data set [7], over 100 µM. Besides, the selectivity ratio in [5] is over 167.
Turning to `CC(C)Cc1sc(-c2nccs2)nc1C(=O)NCc1ccc(F)cc1F`, in data set [1], the inhibition at 100 µM came out at 83.8%. The Activity in [2] was 24.9%. Besides, the CC50 at 192 h in [3] stood at 45.4 µM. Further, the values for the concentration for half-maximal inhibition (IC50) in data set [4], in [6] and in data set [7] were 2.7 µM, 21 µM and 30.1 µM, respectively. The selectivity ratio in data set [5] was found to be 16.8; in [8], 2.2; in data set [9], 1.5.
Turning to `O=C(NCc1ccc(F)cc1Cl)c1cn(-c2nccs2)nc1NCc1ccccc1`, the inhibition at 100 µM in [1] was determined as 41.6%. In addition, the Activity in [2] came to 29.2%.
Consider `CC(C)Cc1nc(-c2cccc(F)c2)ncc1C(=O)O`, for which the inhibition at 50 µM in data set [10] was 54.2%. The Activity result in [11] is on record as “Non-Toxic”. In addition, the CC50 at 192 h in data set [3] was over 100 µM. Further, the values for the half-maximal inhibitory concentration (IC50) in data set [4], in data set [6] and in data set [7] were 9.9 µM, over 100 µM and 9.7 µM, respectively. The selectivity ratio in data set [5] was over 10.1; in data set [9] it was over 10.3.
`CCOC(=O)c1cn(-c2cccc(F)c2)nc1NC`: in data set [1], the inhibition entry was “inactive”. Also, in data set [2], the Activity is on record as 5.7%.
Take `CC(C)Cc1nc(-c2ccccc2)ncc1C(=O)NCc1ccccc1`: the inhibition result in data set [10] was “inactive”. Moreover, in data set [11], the Activity result is listed as “Non-Toxic”.
On to `CCOC(=O)c1cn(-c2nccs2)nc1NCc1ccccc1`, for which the inhibition result in data set [1] is “inactive”. Also, the Activity in data set [2] turned out to be 30.4%.
`COC(=O)c1nc(-c2ccccc2OC)cnc1NC(=O)c1ccccc1`: the inhibition entry in [10] is “inactive”. The Activity in data set [11] turned out to be 5.7%.
Consider `CC(C)Cc1nc(-c2cccc(F)c2)ncc1C(=O)NCc1ccc(F)cc1`, for which the inhibition at 50 µM in data set [10] was 35.6%. Further, the Activity entry in data set [11] is given as “Non-Toxic”.
Regarding `CC(C)Cc1nc(NS(=O)(=O)c2ccc(F)cc2)sc1C(=O)NCc1ccc(F)cc1`, the inhibition result in [12] is “inactive”. For the same compound, in data set [13], the Activity worked out at 17.5%.
`CC(C)Cc1nc(NC(=O)c2ccc(F)cc2)sc1C(=O)NCc1ccc(F)cc1`: the inhibition at 20 µM in data set [12] (HepG2.2.15, 192 h, time 8 day) was 29.2%. For the same compound, the Activity in data set [13] worked out at 20.7%.
Regarding `CC(C)Cc1nc(NC(=O)c2cccs2)sc1C(=O)NCc1ccc(F)cc1`, in [12], the inhibition result was “inactive”. Moreover, the Activity in data set [13] came out at 15.2%.
Usually Kd stands for the equilibrium constant for the complex coming apart. Turning to `CC(C)Cc1sc(-c2nccs2)nc1C(=O)NCc1ccc(F)cc1`, the values for the half-maximal cytotoxic concentration (CC50) at 192 h in [14] and in data set [3] were 50.4 µM and 59.2 µM, respectively. The inhibition at 100 µM in [1] was 97.3%. The Activity turned out to be 98.8% in [2]; 63.5 RU in data set [15]; 41.4 RU in data set [16]; 38.4 RU in [17]; 23.9 RU in data set [18]; 17.7 RU in [19]. Also, the Activity result in data set [21] was “Dose-dependent effect”. Besides, the IC50 was 2.3 µM in data set [4], 31.7 µM in data set [6], 31.7 µM in data set [7] and 1.33 µM in data set [22]. Besides, the selectivity ratio in [5] was found to be 25.7; in data set [8], 1.9; in data set [9], 1.9. In addition, the equilibrium dissociation constant (Kd) in data set [20] was 50.6 µM.

The values above are taken from ChEMBL document CHEMBL4765395, “Design, diversity-oriented synthesis and biological evaluation of novel heterocycle derivatives as non-nucleoside HBV capsid protein inhibitors” (Eur J Med Chem, 2020).
